OXTR agonist: activates the human oxytocin receptor; AID 2435; activation, % at 3 µM; hit rate 0.32% among 320,000; CHO-OTR cells, Fluo-8 calcium fluorescence; normalized: DMSO 0%, oxytocin 100%; P30559;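 active means activation above the mean of all tested compounds plus 3 SD, cutoff set per screening run, cut at about 20% in these data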;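 further: peak over basal fluorescence ratio from a 100 s FLIPR kinetic read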
V1R ag counter: V1a receptor agonism, counter-screen for OXTR agonists | P37288 | CHO-V1R cells, Fluo-8 calcium fluorescence, agonist mode; 0% DMSO, 100% 3 nM vasopressin | activation, % at 3 µM | hit rate 0.25% among 320,000;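 active means activation above the mean activation of all tested compounds plus 3 SD, per screening run, cut at about 20% in these data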;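 further: signal is peak over basal fluorescence ratio across a 100 second FLIPR read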
CHO parental Ca: signal in parental CHO cells, OX1R antagonist counter-screen; parental CHO-K1, ATP-induced calcium, Fluo-8 fluorescence; inhibition, % at 5.6 µM; hit rate 0.63% among 330,000; AID 463079;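 active means inhibition above that plate's mean sample inhibition plus 3 SD, cut at about 26% in these data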
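material = parental CHO cells | also added = ATP as calcium-mobilizing challenge | dosing = single point at 5.6 µM | detection = intracellular calcium via Fluo-8 no-wash fluorescent dye | read-out = % inhibition | benchmarks = low control ATP plus DMSO, high control DMSO only | repeats = one well per compound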
OXTR potentiate: potentiators of human oxytocin receptor | CHO-OTR cells, Fluo-8 calcium fluorescence, potentiator mode; 0% = oxytocin EC15, 100% = EC100 | activation, % at 3 µM | hit rate 0.061% among 320,000;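 active means activation above that plate's cutoff, the mean activation of tested compounds plus 3 SD, cut at about 6.6% in these data, passing the limit was not always enough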
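Material: human OTR in CHO cells. Compound: 3.0 µM, one dose. Timing: compound 6 min at room temperature before oxytocin, 100 s read. Evaluation: % activation of max/min ratio relative to oxytocin controls. Replication: single well per compound, singlicate. Signal: Fluo-8 calcium dye fluorescence.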
OX1R antag-1: OX1R (human) antagonism; AID 485270; inhibition, % at 6.6 µM; hit rate 1.8% among 330,000; OX1R-expressing cells, FRET antagonist read-out; in the data active means inhibition mostly above about 38%, no sharp cut-off; inactive means mostly below about 40%
Target sequence (O43613 whole entry, looked up): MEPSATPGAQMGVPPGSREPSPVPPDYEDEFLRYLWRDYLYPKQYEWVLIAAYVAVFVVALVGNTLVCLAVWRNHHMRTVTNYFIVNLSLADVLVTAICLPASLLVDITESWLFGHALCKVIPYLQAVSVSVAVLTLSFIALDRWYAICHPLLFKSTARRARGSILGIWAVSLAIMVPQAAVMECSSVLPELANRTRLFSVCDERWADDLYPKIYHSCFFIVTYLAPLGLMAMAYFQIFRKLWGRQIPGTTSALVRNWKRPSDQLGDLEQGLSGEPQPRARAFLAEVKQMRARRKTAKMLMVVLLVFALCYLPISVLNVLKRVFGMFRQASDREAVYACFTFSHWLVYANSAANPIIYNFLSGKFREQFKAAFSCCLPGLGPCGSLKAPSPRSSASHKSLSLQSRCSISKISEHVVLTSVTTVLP
OX1R antag-2: human HCRTR1 antagonism. inhibition, % at 5 µM. hit rate 0.43% among 330,000. CHO/OX1R cells, Fluo-8 calcium fluorescence, orexin A. AID 434989;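 active means inhibition above its plate's threshold, mean inhibition of all tested compounds on the plate plus 3 SD, cut at about 37% in these data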
V1R ag confirm: human V1a receptor agonism, confirmation; AID 434964; hit rate 20% among 180; CHO-V1R cells, Fluo-8 calcium fluorescence, agonist; activation, % at 3 µM; shares compounds with V1R ag counter;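 active means average activation exceeds primary screen hit cutoff, cut at about 21% in these data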;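 further: peak over basal fluorescence ratio during a 100 s FLIPR read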
OXTR counter: counter-screen for V1a receptor agonists: oxytocin receptor agonists; shares compounds with V1R ag counter; CHO-OTR cells, Fluo-8 calcium fluorescence, agonist; activation, % at 3 µM; hit rate 10% among 180; AID 434969;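 active means mean activation over three repeats above the cutoff from the earlier oxytocin receptor agonist screen, cut at about 20% in these data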;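 further: peak over minimum fluorescence ratio within a 100 second FLIPR read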
OX1R Fluo8 conf: confirmation of human orexin 1 receptor antagonists. CHO/OX1R cells, orexin A calcium Fluo-8 fluorescence. shares compounds with OX1R antag-2. AID 492963. hit rate 38% among 1,100. inhibition, % at 5 µM; in the data active means inhibition above about 29%
CHO Ca counter: signal in parental CHO cells, OX1R antagonist counter-screen; shares compounds with OX1R antag-2; AID 492965; inhibition, % at 5.6 µM; hit rate 9.3% among 1,100; parental CHO-K1, ATP-induced calcium, Fluo-8 fluorescence;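 active means inhibition above a per-plate limit, the mean inhibition of that plate's test compounds plus 3 SD, cut at about 25% in these data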
A number is an active result; n = inactive; x = not tested or not shown. In the library only some 2.6% were active in any assay of this set; here they are far more common.

SMILES	OXTR agonist	V1R ag counter	CHO parental Ca	OXTR potentiate	OX1R antag-1	OX1R antag-2	V1R ag confirm	OXTR counter	others
COCCNc1cc(N)c([N+](=O)[O-])cc1[N+](=O)[O-]	n	n	n	n	n	n	x	x
Cc1ccc(OCc2cc(C(=O)NCc3ccc(OC(F)(F)F)cc3)no2)cn1	n	28.0	n	n	n	n	n	21.4
COc1ccc(CC(=O)Nc2ccc(NC(=O)c3ccccc3F)cc2)cc1	n	31.9	58.0	n	n	n	n	n
CCn1cc(CN2CCCC(C(=O)Nc3cccc(-c4cc5ccccc5[nH]4)c3)C2)cn1 (stereo not given)	n	n	n	n	n	n	x	x
S=C(NCc1ccc(Cl)cc1)Nc1ccncc1	n	22.4	52.0	n	n	n	n	n
CCN(C[C@H]1N[C@@](Cc2ccccc2)(C(=O)OC)[C@H]2C(=O)N(C)C(=O)[C@@H]12)S(=O)(=O)c1ccc(OC)cc1	n	n	n	n	n	n	x	x
COc1ccc(Br)cc1/C=N/NC(=O)c1cc(OC)c(OC)c(OC)c1	n	n	n	n	n	n	x	x
OC(COc1ccc(F)cc1Cl)CN1CCC(Cc2ccccc2)CC1 (stereo not given)	n	22.1	n	n	n	n	n	n
C=CCSc1nnc2c(n1)OC(c1cccnc1)N(C(C)=O)c1ccccc1-2 (stereo not given)	n	n	n	n	n	n	x	x
NC(=O)Nc1ccc(C(=O)OCC(=O)c2c[nH]c3ccccc23)cc1	n	n	n	n	n	n	x	x
CS(=O)(=O)c1ccc(Cl)c(NC(=O)COC(=O)CCc2c[nH]c3ccccc23)c1	n	27.7	n	n	n	n	n	n
Cc1ccc(S(=O)(=O)N2CCCCC2)cc1NC(=O)CSc1ncnc2ccccc12	n	n	n	n	n	n	x	x
O=C(Nc1nnc(-c2ccccc2Cl)o1)c1nc2ccccc2s1	50.4	58.5	n	n	n	n	x	x	OX1R Fluo8 conf=n;CHO Ca counter=n
CC(C)C[C@H](NC(=O)NC1CCCc2ccccc21)C(=O)O (stereo not given in full)	n	n	n	n	n	n	x	x
O=C(/C=C/c1cccc(Cl)c1)Nc1ncccn1	n	n	n	n	n	n	x	x
CCn1c(=O)c(C(=O)NNC(=O)c2cccc(Cl)c2)c(O)c2ccccc21	n	25.6	94.6	n	n	98.3	n	n
COc1cccc(-c2c(C(=O)N/N=C(\C)c3ccc(Cl)s3)nnn2-c2nonc2N)c1	n	24.9	n	n	n	n	n	n
O=C(O)Cn1nnc(-c2ccc(OCc3ccccc3)cc2)n1	n	n	n	n	n	n	x	x
CCSC1=N/C(=C\C=C2/Oc3ccccc3N2CC)C(=O)S1	n	22.6	n	n	n	n	20.8	n	OX1R Fluo8 conf=n;CHO Ca counter=n
COc1ccc(Br)c(C(=O)Nc2nc3ccccc3[nH]2)c1	n	n	n	n	n	n	x	x
Cc1cc(Cl)ccc1OCC(=O)NCc1ccncc1	n	n	n	n	n	n	x	x
CCOc1cccc(-c2c(C(=O)N/N=C/c3cccs3)nnn2-c2nonc2N)c1	n	23.6	n	n	n	n	n	n
C[C@]12c3[nH]c4ccc(Cl)cc4c3CCN1C(=O)[C@@H](CC(=O)NCCN1CCOCC1)C[C@@H]2C(=O)N1CCCCC1	x	x	n	x	n	n	x	x
O=C(Nc1ccc(NC(=O)N2CCN(c3ccccc3O)CC2)cc1)N1CCN(c2ccccc2O)CC1	n	n	n	n	n	n	x	x
CCOc1ccc(S(=O)(=O)N2CCCCCC2)cc1	n	n	n	n	n	n	x	x
SMILES	OXTR agonist	V1R ag counter	CHO parental Ca	OXTR potentiate	OX1R antag-1	OX1R antag-2	V1R ag confirm	OXTR counter	others
Cc1ccc(S(=O)(=O)NCC(=O)N/N=C/c2ccc(Cl)cc2)cc1	n	21.9	n	n	n	n	n	n
CCOC(=O)c1ccccc1NC(=O)c1ccccc1SC	n	n	n	n	n	52.6	x	x	OX1R Fluo8 conf=n;CHO Ca counter=n
Cc1sc(NC(=O)CN2CCOCC2)c(C#N)c1C	n	n	n	n	n	n	x	x
COc1ccc(CCNCC(O)COc2ccc(OC)cc2C(C)(C)C)cc1 (stereo not given)	n	23.6	n	n	n	n	n	n
O=S(=O)(NC1CC1)c1ccc(Cl)cc1F	n	n	n	n	n	n	x	x
O=c1cc(OCc2ccccc2)cc[nH]1	n	n	n	n	n	n	x	x
O=S(=O)(Nc1ccc(F)cc1)N1CCOCC1	n	n	n	n	n	n	x	x
COc1ccc(/C=N/NC(=O)c2nnn(-c3nonc3N)c2-c2cccc(OC)c2)cc1	n	26.0	n	n	n	n	25.0	25.1
CC(NC(=O)Nc1ccc([N+](=O)[O-])cc1)C(c1ccccc1)N1CCOCC1 (stereo not given)	n	52.5	n	n	n	n	25.7	n
Cc1ccc(C)c(Nc2c([N+](=O)[O-])ccc3nonc23)c1	n	22.2	n	n	n	n	n	n
CNC(=S)N(C1=NCC(c2ccc([N+](=O)[O-])cc2)S1)c1ccccc1 (stereo not given)	n	n	n	n	n	n	x	x	OX1R Fluo8 conf=n;CHO Ca counter=n
CCOC(=O)CSc1nnc(-c2ccc(NS(=O)(=O)c3ccc(C)cc3)cc2)o1	n	n	n	n	n	n	x	x	OX1R Fluo8 conf=36.1;CHO Ca counter=26.5
Cc1ccc(NS(=O)(=O)c2ccc(C(=O)NCc3ccc(S(N)(=O)=O)cc3)cc2)cc1	n	n	n	n	n	n	x	x
COc1ccc2sc(-c3ccc(SC)cc3)c(/C=C/c3ccc(OC)c(OC)c3)c2c1	n	n	n	n	n	n	x	x
CC(Oc1ccc(Br)cc1)C(=O)Nc1ccncc1 (stereo not given)	n	n	n	n	n	n	x	x
CNC(=S)N(Cc1ccc2c(c1)OCO2)C1CC(=O)N(c2ccccc2)C1=O (stereo not given)	n	n	n	n	n	n	x	x
CC(Oc1ccc2ccc(=O)oc2c1)C(=O)N1CCOCC1 (stereo not given)	n	21.0	n	n	n	n	n	n
COc1cc(C(=O)OCC(=O)c2ccccc2)cc2c1OCCO2	n	n	n	n	n	n	x	x
CCn1c(=O)c(C(=O)NNC(=O)c2ccccc2Br)c(O)c2ccccc21	n	47.5	n	n	n	n	n	n
O=C(Nc1cccc(Cl)c1)Nc1ccc2nccnc2c1	n	23.1	n	n	34.0	n	n	n

Screening data: PubChem, The Scripps Research Institute Molecular Screening Center
